Assay results: the RNAGym collection of RNA variant scans (doi:10.1126/science.aae0568)
This sample holds only a part of the variants without activity.

B1: tRNA (parent)
chain: GUUCCGUUGGCGUAAUGGUAACGCGUCUCCCUCCUAAGGAGAAGACUGCGGGUUCGAGUCCCGUACGGAACG

Variants of: B1
Assay: yeast fitness relative to wild type (ratio to wild type); higher = fitter; tRNA-Arg(CCU), competitive growth, 37 C, YPD
In short: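 Amplicons of the tRNA-Arg(CCU) gene were sequenced, 100-nucleotide paired-end, from the start population and from each end population of a pooled yeast competition. The competition, in six parallel replicates, lasted 24 hours in YPD at 37°C. Fitness relative to wild type was calculated from changes in genotype frequencies. Genotypes had to have ≥ 100 starting reads, and estimates < 0.5 were set to 0.5.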

U3A G17C C29U and U3A C11G G12A C22U G39A cannot be ordered by yeast fitness: ≤ 0.5 for the first, ≤ 0.5 for the second.

First: U3C A15G G68C
Second: U3C C5U U7G C22U C27G G58A
The yeast fitness of the first is higher: 0.618 for the first, ≤ 0.5 for the second.

Compared with U3A C62A, U3A C66G is lower in yeast fitness: 0.727 for the first, 0.669 for the second.

U3C A15C U47G U54A G58A and U3A U32A G39A C49G C55U cannot be ordered by yeast fitness: ≤ 0.5 for the first, ≤ 0.5 for the second.

Compared with U3A U7G A14U G25A G41C C46U U59C C61A, U3A G9C C46G is higher in yeast fitness: ≤ 0.5 for the first, 0.533 for the second.

U3A G12C A21C A36C C49U A70U and U3C C5G G9A C11G C66U cannot be ordered by yeast fitness: ≤ 0.5 for the first, ≤ 0.5 for the second.

Compared with U3A C29G G50A, U3A C11U is higher in yeast fitness: ≤ 0.5 for the first, 0.808 for the second.

U3A C34U A45G C49U U53A and U3C C11A C31A G67U cannot be ordered by yeast fitness: ≤ 0.5 for the first, ≤ 0.5 for the second.

U3C A14U U28G and U3A C27U C60A cannot be ordered by yeast fitness: ≤ 0.5 for the first, ≤ 0.5 for the second.

Going from U3A C22G to U3C A36G G39C C55U C66U, the yeast fitness falls from 0.714 to ≤ 0.5.

First: U3C C5U
Second: U3C A14C
The yeast fitness of the first is higher: 0.836 for the first, 0.703 for the second.

First: U3A C31U A40C U64A
Second: U3A C27G U28G A36U A45U C49G
The yeast fitness of the first is lower: ≤ 0.5 for the first, 0.662 for the second.

U3C C4G C66G and U3A G6A A14U C33G cannot be ordered by yeast fitness: ≤ 0.5 for the first, ≤ 0.5 for the second.

Going from U3A G23A U32A to U3A G25A U26G, the yeast fitness rises from ≤ 0.5 to 0.535.

First: U3A C30U
Second: U3C C4U C27U C30A G41C C49A C55G C61A
The yeast fitness of the first is higher: 0.822 for the first, ≤ 0.5 for the second.

U3A C30U U54A and U3A C22U U28A A37U G51C C66U cannot be ordered by yeast fitness: ≤ 0.5 for the first, ≤ 0.5 for the second.

Compared with U3C A57C, U3A C30G C31U is lower in yeast fitness: 0.504 for the first, ≤ 0.5 for the second.

First: U3A U7C
Second: U3A G10C G39C G48A
The yeast fitness of the first is higher: 0.839 for the first, ≤ 0.5 for the second.

U3A G9C C27G C34A and U3A C62U G63C cannot be ordered by yeast fitness: ≤ 0.5 for the first, ≤ 0.5 for the second.

Going from U3C A69U to U3A C27G A43G, the yeast fitness falls from 1.03 to ≤ 0.5.

Compared with U3A G38A, U3A U26A C66U is lower in yeast fitness: 0.787 for the first, ≤ 0.5 for the second.

U3C C24G C31U C55A and U3C C5G A40G cannot be ordered by yeast fitness: ≤ 0.5 for the first, ≤ 0.5 for the second.

Compared with U3C A43C, U3A C27A C29G A65G is lower in yeast fitness: 1.04 for the first, ≤ 0.5 for the second.

Compared with U3A U19C, U3C A20C A45C C49U is lower in yeast fitness: 0.875 for the first, ≤ 0.5 for the second.

Going from U3C A14U A40G C61G to U3A U28C C29G, the yeast fitness falls from 0.567 to ≤ 0.5.

Compared with U3C A20U C30U A37G, U3C A42C A69C is higher in yeast fitness: 0.633 for the first, 0.978 for the second.

Going from U3C A21U C34A G52A C61G G63A to U3A G39A C49U, the yeast fitness rises from ≤ 0.5 to 0.559.

U3A U47G G67A A69U and U3A U7A U32C G41A cannot be ordered by yeast fitness: ≤ 0.5 for the first, ≤ 0.5 for the second.

Going from U3A C11U A65C to U3A G23A A70G, the yeast fitness falls from 0.61 to 0.561.

U3A U16A C22U A36C G38U G48C and U3C C11G C34G A36C G52A C60G cannot be ordered by yeast fitness: ≤ 0.5 for the first, ≤ 0.5 for the second.

U3C C11G A42C C49U and U3A C31A C55U cannot be ordered by yeast fitness: ≤ 0.5 for the first, ≤ 0.5 for the second.

Going from U3A C31G to U3C C5G A20G G63C C66G, the yeast fitness falls from 0.845 to ≤ 0.5.

Going from U3A G41C G63C A65U to U3A U13C G25A, the yeast fitness rises from ≤ 0.5 to 0.67.

Compared with U3A G25A G38A, U3A G50C G51C G56A is lower in yeast fitness: 0.583 for the first, ≤ 0.5 for the second.

First: U3A G10C A57G C66U
Second: U3A C61U
The yeast fitness of the first is lower: ≤ 0.5 for the first, 0.924 for the second.

U3C A14U A37U and U3C A15G C60G C62U cannot be ordered by yeast fitness: ≤ 0.5 for the first, ≤ 0.5 for the second.

Going from U3A C24G A69C to U3A G6C, the yeast fitness rises from ≤ 0.5 to 0.662.

U3A C27A C30U G41C A43U C49A and U3A U13A C22U C24U cannot be ordered by yeast fitness: ≤ 0.5 for the first, ≤ 0.5 for the second.

First: U3A G17A C22U
Second: U3C C5U G39C
The yeast fitness of the first is lower: 0.559 for the first, 0.57 for the second.

Compared with U3A U59G, U3A U59A is lower in yeast fitness: 0.81 for the first, 0.658 for the second.

Compared with U3C A65G G68C, U3C C24U is higher in yeast fitness: 0.561 for the first, 1.01 for the second.

Going from U3C A42U G63A to U3C A21C, the yeast fitness rises from ≤ 0.5 to 0.831.

Going from U3A G38C G41C A65G to U3C C4G G23C, the yeast fitness falls from 0.78 to ≤ 0.5.

U3C C24A C66U and U3A G6C C55G cannot be ordered by yeast fitness: ≤ 0.5 for the first, ≤ 0.5 for the second.

First: U3C A36G C61U
Second: U3C C5A C66U
The yeast fitness of the first is higher: 0.623 for the first, 0.605 for the second.

Compared with U3C A14G C30G A43C, U3A G58A is higher in yeast fitness: ≤ 0.5 for the first, 1.01 for the second.

Compared with U3A G23C A45G, U3A G48A A57U is higher in yeast fitness: ≤ 0.5 for the first, 0.591 for the second.

Going from U3C A14U A15C C31G A43U to U3A U19A C61U A70U, the yeast fitness rises from ≤ 0.5 to 0.551.

U3A U16C C33G C62U and U3A C24U C31G G44C A69U cannot be ordered by yeast fitness: ≤ 0.5 for the first, ≤ 0.5 for the second.

Going from U3C A20G A43G to U3A G6A U16A C24G A37U C49U G67A, the yeast fitness falls from 0.744 to ≤ 0.5.

First: U3C C11G A21U G56A
Second: U3C A45U G51C
The yeast fitness of the first is lower: ≤ 0.5 for the first, 0.574 for the second.

U3C A14C G44C G50C U54C C55A and U3C A57C U64A cannot be ordered by yeast fitness: ≤ 0.5 for the first, ≤ 0.5 for the second.

U3A C33U A40C and U3A U7A A43C G56A cannot be ordered by yeast fitness: ≤ 0.5 for the first, ≤ 0.5 for the second.

U3A G12C C24G and U3C C11G G63U cannot be ordered by yeast fitness: ≤ 0.5 for the first, ≤ 0.5 for the second.

U3C C5G G51C and U3C C5U U8C U13C C29U C46A A65U C66A cannot be ordered by yeast fitness: ≤ 0.5 for the first, ≤ 0.5 for the second.

Going from U3A U8C A36U U53G to U3A C55U, the yeast fitness rises from ≤ 0.5 to 0.876.

Compared with U3A G17A C22U A45G, U3A G18A C49G C55G C60A C62A G68A A69U is higher in yeast fitness: ≤ 0.5 for the first, 0.623 for the second.

U3A C30G A36G C46G and U3C A40U A45U G52A cannot be ordered by yeast fitness: ≤ 0.5 for the first, ≤ 0.5 for the second.

Compared with U3C A45U C49G, U3C C5G G17C C29U is lower in yeast fitness: 0.678 for the first, ≤ 0.5 for the second.

Compared with U3A G12C A15C U19A C34U C49A G67A, U3C A45C C49U is higher in yeast fitness: ≤ 0.5 for the first, 0.712 for the second.

Compared with U3A U54C, U3A U19A C62U is lower in yeast fitness: 0.777 for the first, 0.776 for the second.

U3C A20G C24U G52A A57U C62A and U3C A37U G51A C62U cannot be ordered by yeast fitness: ≤ 0.5 for the first, ≤ 0.5 for the second.

First: U3C C27A
Second: U3A C22U C24A C27U A43C
The yeast fitness of the first is higher: 0.706 for the first, 0.522 for the second.

Going from U3C C4U A15G U26A U32A C62U G67C to U3A C27G C31U C33U A42C G58C, the yeast fitness falls from 0.613 to ≤ 0.5.

U3A C30G C33U C55U and U3A C22G C24U C33A G58A cannot be ordered by yeast fitness: ≤ 0.5 for the first, ≤ 0.5 for the second.

Compared with U3C A36C, U3C C4A G23A C31G A40C is lower in yeast fitness: 0.566 for the first, ≤ 0.5 for the second.

Compared with U3C A43C A65U, U3A U19A C24U is higher in yeast fitness: 0.604 for the first, 0.74 for the second.

U3C C11U U19A A43U U59A G63A and U3C A15C A65C cannot be ordered by yeast fitness: ≤ 0.5 for the first, ≤ 0.5 for the second.

First: U3C A40U
Second: U3A C11U U13A G17C G18C A36C
The yeast fitness of the first is higher: 0.976 for the first, ≤ 0.5 for the second.

Going from U3A G67A to U3A C33G A43G G58A G67A A69U, the yeast fitness falls from 0.684 to ≤ 0.5.

First: U3C A45U U59C
Second: U3A C22U G39A C66U A69C
The yeast fitness of the first is higher: 0.699 for the first, ≤ 0.5 for the second.

U3C A36U A69U and U3A G25A A37U C61A cannot be ordered by yeast fitness: ≤ 0.5 for the first, ≤ 0.5 for the second.

U3C C11A C24U A42G G63A and U3C A40U C49A C62A cannot be ordered by yeast fitness: ≤ 0.5 for the first, ≤ 0.5 for the second.

First: U3A G41C C66A
Second: U3C C4A U16C G17A
The yeast fitness of the first is higher: 0.527 for the first, ≤ 0.5 for the second.

Going from U3C C11A C31A C49G G58C to U3C A21U G38C, the yeast fitness rises from ≤ 0.5 to 0.668.

U3A G6A C31U A40C and U3A C24U C31G A37G cannot be ordered by yeast fitness: ≤ 0.5 for the first, ≤ 0.5 for the second.

Going from U3C A40G G58C A70U to U3C C22A G67A, the yeast fitness rises from ≤ 0.5 to 0.667.

First: U3C A21C A45C C49U
Second: U3A C34A A69G
The yeast fitness of the first is higher: 0.532 for the first, ≤ 0.5 for the second.

U3A G10C G17C A37C G50C and U3A C27U A37G G41C U64C A70C cannot be ordered by yeast fitness: ≤ 0.5 for the first, ≤ 0.5 for the second.

First: U3A U26G
Second: U3C C22U C55G U64A
The yeast fitness of the first is higher: 0.781 for the first, ≤ 0.5 for the second.

U3A G39C A45G G50A and U3A C22G C31G cannot be ordered by yeast fitness: ≤ 0.5 for the first, ≤ 0.5 for the second.

Going from U3A C33U G44A to U3C A20G U47C, the yeast fitness rises from ≤ 0.5 to 0.686.

U3A U13C C49G and U3A G48C U54C C55A cannot be ordered by yeast fitness: ≤ 0.5 for the first, ≤ 0.5 for the second.

With U3A C46U the yeast fitness was 1.
